Experimental findings from ChEMBL document CHEMBL5226362, “Screening for Cyclotides in Sri Lankan Medicinal Plants: Discovery, Characterization, and Bioactivity Screening of Cyclotides from Geophila repens” (J Nat Prod, 2023) are described below.

One assay has as its system Staphylococcus aureus. Briefly: Antibacterial activity against Staphylococcus aureus ATCC 29213 assessed as inhibition of bacterial growth at 6 to 12 hrs by dilution method. Type of assay: functional. The note with it: time 6-12 hrs. A digest of the protocol:
(§1)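 Broth-free microdilution MIC assay. Microbes were grown overnight in 3% TSB at 37 °C, washed twice and resuspended in Tris buffer, then adjusted by A600 to 1 × 10⁶ cells/mL (about 50 000 cells/well). Cells were mixed 1:1 with 2-fold serial dilutions of peptide in Tris buffer (highest tested 32.5 μM) and held 5 h. Then 20% TSB was added and plates incubated 6–12 h at 37 °C, depending on organism. MIC was read as the lowest concentration giving 100% growth inhibition. Run in triplicate.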

For the next assay, the system named is Pseudomonas aeruginosa. Briefly: Antibacterial activity against Pseudomonas aeruginosa ATCC 27853 assessed as inhibition of bacterial growth at 6 to 12 hrs by dilution method. Type of assay: functional. The settings on record: time 6-12 hrs. A digest of the protocol:
as §1

The test system of a further assay is Cell membrane. Briefly: Induction of bacterial inner membrane permeabilization in Escherichia coli assessed as carboxyfluorescein leakage measured for 45 mins by fluorescence based microplate reader assay. Type of assay: subcellular. The essentials: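 Liposomes were made from E. coli polar lipid extract loaded with 100 mM carboxyfluorescein in 10 mM Tris, pH 7.4, extruded through 100 nm membranes and gel-filtered. They were added at 10 μM final lipid to 2-fold peptide dilutions in Tris at 37 °C, with no cumulative additions. Dequenching was monitored for 45 min and normalized to 0.16% Triton X-100 after baseline subtraction. Values are the mean ± SD of triplicates; EC50 came from a variable-slope sigmoidal fit against log concentration.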

The test system of assay [1] is U-937. Description: Cytotoxicity against human U-937 cells assessed as cell survival at 20 uM incubated for 72 hrs by FMCA assay. Type of assay: functional, cell-based. A digest of the protocol:
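FMCA with U937 human lymphoma cells, about 20 000 cells/well, exposed to 2-fold peptide dilutions for 72 h at 37 °C in 5% CO₂. Cells were washed with PBS and given FDA in Q2 buffer (NaCl/HEPES, pH 7.4) for 40 min at 37 °C. Fluorescence was read at ex 485/em 538 nm. Viability was expressed as % of control after blank subtraction; IC50 came from a variable-slope sigmoidal fit against log concentration.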

The next assay has as its system Candida albicans. Briefly: Antibacterial activity against Candida albicans ATCC 90028 assessed as inhibition of bacterial growth at 6 to 12 hrs by dilution method. Type of assay: functional. The note with it: time 6-12 hrs. The essentials: as §1
Assay [2] relates to U-937. Description: Cytotoxicity against human U-937 cells assessed as inhibition of cell growth incubated for 72 hrs by FMCA assay. Type of assay: functional, cell-based. The settings on record: U-937, 72 h. The essentials: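 FMCA with U937 human lymphoma cells, about 20 000 cells/well, exposed to 2-fold peptide dilutions for 72 h at 37 °C in 5% CO₂. Cells were washed with PBS and given FDA in Q2 buffer (NaCl/HEPES, pH 7.4) for 40 min at 37 °C. Viability was expressed as % of control after blank subtraction; IC50 came from a variable-slope sigmoidal fit against log concentration.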

Converted amounts (≈) assume the structure as drawn. The source made the active and inactive calls. The calls are words filed in the database; no cut-off is given here. Where a SMILES comes first, the peptide text is derived from it. Bridges are numbered along the chain shown (N, C = ends).

As a reminder, the MIC is the least concentration at which growth counts as inhibited. What is called EC50 is the concentration giving half of the maximal effect. For `CC[C@H](C)[C@@H]1NC(=O)[C@H](Cc2ccccc2)NC(=O)[C@H](C(C)C)NC(=O)[C@@H]2CSSC[C@@H]3NC(=O)[C@H](CO)NC(=O)[C@H]4CSSC[C@H](NC(=O)[C@@H]5CCCN5C(=O)[C@H](C(C)C)NC(=O)CNC(=O)[C@H](CC(N)=O)NC(=O)[C@H](CC(N)=O)NC(=O)[C@H](Cc5ccc(O)cc5)NC(=O)[C@H](CSSC[C@H](NC(=O)[C@@H]5CCCN5C1=O)C(=O)N[C@@H](Cc1ccccc1)C(=O)N[C@@H]([C@@H](C)O)C(=O)N[C@@H]([C@@H](C)O)C(=O)N[C@@H](C(C)C)C(=O)N[C@@H](C(C)C)C(=O)NCC(=O)N4)NC(=O)[C@H](C(C)C)NC(=O)[C@H](CCCCN)NC(=O)[C@H](CC(=O)O)NC(=O)[C@H](CCCCN)NC3=O)C(=O)NCC(=O)N[C@@H](CCC(=O)O)C(=O)N[C@@H](CO)C(=O)N2`, the MIC in the assay on Staphylococcus aureus, with Pseudomonas aeruginosa and with Candida albicans was over 10 µM in each case. For the same compound, the EC50 in the assay on Cell membrane was 160 nM. In the assay on U-937 [1], the result was Active.
In general, IC50 refers to the midpoint of a concentration-inhibition curve. For `CC[C@H](C)[C@@H]1NC(=O)[C@H](C)NC(=O)[C@H](CO)NC(=O)[C@H](CO)NC(=O)[C@H]([C@@H](C)CC)NC(=O)[C@@H]2CSSC[C@@H]3NC(=O)[C@H](C(C)C)NC(=O)[C@H](CCCCN)NC(=O)[C@H](CO)NC(=O)[C@H](CCCCN)NC(=O)[C@@H]4CSSC[C@H](NC(=O)[C@H](CO)NC(=O)[C@H](CCC(=O)O)NC(=O)CNC(=O)[C@H](CSSC[C@H](NC(=O)CNC1=O)C(=O)N[C@@H](CO)C(=O)N4)NC(=O)[C@@H]1CCCN1C(=O)[C@H]([C@@H](C)CC)NC(=O)CNC(=O)[C@H](CC(N)=O)NC(=O)[C@H](CCCNC(=N)N)NC(=O)[C@H](Cc1ccc(O)cc1)NC3=O)C(=O)N[C@@H](C(C)C)C(=O)N[C@@H](Cc1c[nH]c3ccccc13)C(=O)N[C@@H]([C@@H](C)CC)C(=O)N1CCC[C@H]1C(=O)N2` (cyclo(AIGCSCKSKVCYRNGIPCGESCVWIPCISS); disulfide 4-18, 6-22, 11-27), the MIC is over 10 µM in the assay with Staphylococcus aureus, 10 µM (≈ 31.4 µg/mL) with Pseudomonas aeruginosa and over 10 µM in the assay on Candida albicans. For the same compound, in the assay with U-937 [2], the IC50 stood at 260 nM.
As for `CC[C@H](C)[C@@H]1NC(=O)[C@H](C(C)C)NC(=O)[C@H]([C@@H](C)O)NC(=O)[C@H]([C@@H](C)O)NC(=O)[C@H]([C@@H](C)CC)NC(=O)[C@H]2CSSC[C@@H]3NC(=O)[C@H](C(C)C)NC(=O)[C@H](CCCCN)NC(=O)[C@H](CC(=O)O)NC(=O)[C@H](CCCCN)NC(=O)[C@@H]4CSSC[C@H](NC(=O)[C@H](CO)NC(=O)[C@H](CCC(=O)O)NC(=O)CNC(=O)[C@H](CSSC[C@@H](NC(=O)CNC1=O)C(=O)N[C@@H](CO)C(=O)N4)NC(=O)[C@@H]1CCCN1C(=O)[C@H](C(C)C)NC(=O)CNC(=O)[C@H](CC(N)=O)NC(=O)[C@H]([C@@H](C)O)NC(=O)[C@H](Cc1ccc(O)cc1)NC3=O)C(=O)N[C@@H](C(C)C)C(=O)N[C@@H](Cc1ccccc1)C(=O)N[C@@H]([C@@H](C)CC)C(=O)N1CCC[C@H]1C(=O)N2`, the MIC with Staphylococcus aureus, in the assay with Pseudomonas aeruginosa and in the assay with Candida albicans was over 10 µM throughout. Moreover, in the assay with Cell membrane, the EC50 was determined as 160 nM. In addition, the outcome with U-937 [1] was Active.
As for `CC[C@H](C)[C@@H]1NC(=O)CNC(=O)[C@H](CC(N)=O)NC(=O)[C@H]([C@@H](C)CC)NC(=O)[C@H](Cc2ccc(O)cc2)NC(=O)[C@@H]2CSSC[C@H]3NC(=O)CNC(=O)[C@H](Cc4ccccc4)NC(=O)[C@H](Cc4ccc(O)cc4)NC(=O)[C@H](C)NC(=O)[C@@H]4CSSC[C@H](NC(=O)[C@H](CO)NC(=O)[C@H](CSSC[C@H](NC(=O)[C@H](C)NC1=O)C(=O)NCC(=O)N[C@@H](CCC(=O)O)C(=O)N[C@@H](CO)C(=O)N4)NC(=O)CNC(=O)[C@@H]1CCCN1C(=O)[C@H]([C@@H](C)CC)NC(=O)[C@H](Cc1c[nH]c4ccccc14)NC3=O)C(=O)N[C@@H](CCCCN)C(=O)N[C@@H](CC(=O)O)C(=O)N[C@@H](CCCCN)C(=O)N[C@@H](C(C)C)C(=O)N2`, the MIC in the assay on Staphylococcus aureus, in the assay on Pseudomonas aeruginosa and in the assay with Candida albicans was over 10 µM throughout. Besides, the EC50 in the assay with Cell membrane came out at 140 nM. The result in the assay with U-937 [1] was Active.
